Laboratory results reported in ChEMBL document CHEMBL1828568, “Novel imaging agents for β-amyloid plaque based on the N-benzoylindole core” (Bioorg Med Chem Lett, 2011).

Assay: Displacement of [125I]TZDM from amyloid beta (1 to 40) aggregates after 2 hrs by gamma counting
Summary of the method: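 Competition binding against [125I]TZDM as radiolabeled standard, using Aβ1–40 aggregates; run in triplicate, results as mean ± SD.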

Ki	Structure (SMILES)
32.7 nM	O=C(/C=C/c1ccccc1)n1ccc2cc(F)ccc21
18.9 nM	O=C(/C=C/c1ccccc1)n1ccc2cc(Br)ccc21
21.6 nM	O=C(/C=C/c1ccccc1)n1ccc2cc(O)ccc21
32.4 nM	COc1ccc(/C=C/C(=O)n2ccc3cc(F)ccc32)cc1
18.1 nM	COc1ccc(/C=C/C(=O)n2ccc3cc(Cl)ccc32)cc1
